ChEMBL document CHEMBL4382258, “Design and Optimization of Sulfone Pyrrolidine Sulfonamide Antagonists of Transient Receptor Potential Vanilloid-4 with in Vivo Activity in a Pulmonary Edema Model” (J Med Chem, 2018)

How the values were obtained:
[1] = biological target: Transient receptor potential cation channel subfamily M member 8 (Homo sapiens, UniProt Q7Z2W7); assay: Antagonist activity at TRPM8 (unknown origin)
[2] = Dose normalized AUC (0 to t) in rat at 2.4 mg/kg, po; assay type: ADME, organism-based; conditions: in vivo
[3] = biological target: Transient receptor potential cation channel subfamily M member 2 (Homo sapiens, UniProt O94759); assay: Antagonist activity at TRPM2 (unknown origin)
Chain of Transient receptor potential cation channel subfamily M member 2 (O94759 whole entry, the tested form may be a part): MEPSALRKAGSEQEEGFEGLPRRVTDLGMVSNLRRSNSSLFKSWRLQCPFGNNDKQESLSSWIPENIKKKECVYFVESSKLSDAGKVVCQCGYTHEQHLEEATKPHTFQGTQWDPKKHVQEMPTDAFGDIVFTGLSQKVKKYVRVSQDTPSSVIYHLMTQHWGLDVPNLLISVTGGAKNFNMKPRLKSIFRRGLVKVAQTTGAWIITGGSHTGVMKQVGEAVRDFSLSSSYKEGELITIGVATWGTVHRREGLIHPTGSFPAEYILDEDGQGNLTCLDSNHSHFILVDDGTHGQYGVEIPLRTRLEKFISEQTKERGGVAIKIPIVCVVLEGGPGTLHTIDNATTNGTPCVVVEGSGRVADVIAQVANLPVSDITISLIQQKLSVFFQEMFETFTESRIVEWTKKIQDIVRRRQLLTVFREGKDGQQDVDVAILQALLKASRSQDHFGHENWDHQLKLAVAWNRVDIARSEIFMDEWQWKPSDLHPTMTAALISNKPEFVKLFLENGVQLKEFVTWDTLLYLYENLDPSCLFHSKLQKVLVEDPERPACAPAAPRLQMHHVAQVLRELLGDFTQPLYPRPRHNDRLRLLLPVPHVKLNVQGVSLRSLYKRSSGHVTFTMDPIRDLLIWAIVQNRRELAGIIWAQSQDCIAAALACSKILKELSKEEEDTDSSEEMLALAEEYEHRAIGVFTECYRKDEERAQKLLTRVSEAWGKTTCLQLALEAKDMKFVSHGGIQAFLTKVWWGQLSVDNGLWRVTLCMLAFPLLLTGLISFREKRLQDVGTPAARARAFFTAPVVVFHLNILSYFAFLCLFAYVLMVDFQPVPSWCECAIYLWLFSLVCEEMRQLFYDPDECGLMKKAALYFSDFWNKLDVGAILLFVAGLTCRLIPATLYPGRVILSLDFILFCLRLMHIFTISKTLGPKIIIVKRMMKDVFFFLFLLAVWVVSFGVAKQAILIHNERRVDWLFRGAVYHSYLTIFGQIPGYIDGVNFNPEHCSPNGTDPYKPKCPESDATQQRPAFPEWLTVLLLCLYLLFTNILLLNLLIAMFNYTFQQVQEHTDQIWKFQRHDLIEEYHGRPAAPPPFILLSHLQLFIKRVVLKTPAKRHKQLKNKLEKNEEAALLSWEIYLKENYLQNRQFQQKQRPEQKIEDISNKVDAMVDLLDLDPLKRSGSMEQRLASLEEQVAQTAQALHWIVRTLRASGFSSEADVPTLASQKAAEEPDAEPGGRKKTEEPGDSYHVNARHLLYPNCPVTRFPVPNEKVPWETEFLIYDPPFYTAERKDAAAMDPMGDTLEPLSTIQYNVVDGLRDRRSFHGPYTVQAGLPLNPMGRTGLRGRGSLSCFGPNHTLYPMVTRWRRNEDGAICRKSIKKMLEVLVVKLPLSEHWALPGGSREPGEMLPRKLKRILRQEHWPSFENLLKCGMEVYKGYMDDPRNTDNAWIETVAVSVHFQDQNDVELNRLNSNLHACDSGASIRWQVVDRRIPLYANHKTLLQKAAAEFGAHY

[4] = Clearance in Sprague-Dawley rat at 1 mg/kg, iv administered as 30 mins infusion by LC/MS/MS analysis; assay type: ADME, organism-based; conditions: in vivo
[5] = Plasma concentration in Sprague-Dawley rat heart failure-induced pulmonary edema model at 0.21 ug/kg, iv bolus loading dose followed by 2.3 ug/kg/min, iv continuous infusion dose for 60 mins; assay type: ADME, organism-based
Rattus norvegicus = assay: Reversal of heart failure-induced pulmonary edema in Sprague-Dawley rat assessed as inhibition of GSK1016790A-induced increase in lung wet weight to body weight ratio at 0.02 to 0.21 ug/kg, iv bolus loading dose followed by 0.3 to 2.3 ug/kg/min, iv continuous infusion dose for 60 mins prior to agonist administration; assay type: functional, organism-based
In short: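 Rats given vehicle or antagonist by i.v. infusion, then agonist GSK1016790A i.v. at 10 µg/kg/min for 10 min (100 µg/kg total). Edema scored as wet lung weight/body weight ratio against naïve animals; inhibition computed from the agonist response; mean ± SEM.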

[6] = Dose normalized AUC (0 to t) in dog at 30 mg/kg, po; assay type: ADME, organism-based, Canis lupus familiaris; conditions: in vivo
[7] = AUC (0 to t) in rat at 98 mg/kg, po; assay type: ADME, organism-based; conditions: in vivo
[8] = Volume of distribution at steady state in Sprague-Dawley rat at 1 mg/kg, iv or 2 mg/kg, po by LC/MS/MS analysis; assay type: ADME, organism-based; conditions: in vivo, read-out: Vdss
[9] = Dose normalized AUC (0 to t) in dog at 0.9 mg/kg, po; assay type: ADME, organism-based, Canis lupus familiaris; conditions: in vivo
[10] = Permeability of the compound by PAMPA; assay type: ADME; conditions: read-out: permeability
[11] = Dose normalized AUC (0 to t) in rat at 98 mg/kg, po; assay type: ADME, organism-based; conditions: in vivo
[12] = AUC (0 to t) in dog at 0.9 mg/kg, po; assay type: ADME, organism-based, Canis lupus familiaris; conditions: in vivo
[13] = Oral bioavailability in Sprague-Dawley rat at 2 mg/kg by LC/MS/MS analysis; assay type: ADME, organism-based; conditions: in vivo

Chain of Transient receptor potential cation channel subfamily M member 8 (Q7Z2W7 whole entry): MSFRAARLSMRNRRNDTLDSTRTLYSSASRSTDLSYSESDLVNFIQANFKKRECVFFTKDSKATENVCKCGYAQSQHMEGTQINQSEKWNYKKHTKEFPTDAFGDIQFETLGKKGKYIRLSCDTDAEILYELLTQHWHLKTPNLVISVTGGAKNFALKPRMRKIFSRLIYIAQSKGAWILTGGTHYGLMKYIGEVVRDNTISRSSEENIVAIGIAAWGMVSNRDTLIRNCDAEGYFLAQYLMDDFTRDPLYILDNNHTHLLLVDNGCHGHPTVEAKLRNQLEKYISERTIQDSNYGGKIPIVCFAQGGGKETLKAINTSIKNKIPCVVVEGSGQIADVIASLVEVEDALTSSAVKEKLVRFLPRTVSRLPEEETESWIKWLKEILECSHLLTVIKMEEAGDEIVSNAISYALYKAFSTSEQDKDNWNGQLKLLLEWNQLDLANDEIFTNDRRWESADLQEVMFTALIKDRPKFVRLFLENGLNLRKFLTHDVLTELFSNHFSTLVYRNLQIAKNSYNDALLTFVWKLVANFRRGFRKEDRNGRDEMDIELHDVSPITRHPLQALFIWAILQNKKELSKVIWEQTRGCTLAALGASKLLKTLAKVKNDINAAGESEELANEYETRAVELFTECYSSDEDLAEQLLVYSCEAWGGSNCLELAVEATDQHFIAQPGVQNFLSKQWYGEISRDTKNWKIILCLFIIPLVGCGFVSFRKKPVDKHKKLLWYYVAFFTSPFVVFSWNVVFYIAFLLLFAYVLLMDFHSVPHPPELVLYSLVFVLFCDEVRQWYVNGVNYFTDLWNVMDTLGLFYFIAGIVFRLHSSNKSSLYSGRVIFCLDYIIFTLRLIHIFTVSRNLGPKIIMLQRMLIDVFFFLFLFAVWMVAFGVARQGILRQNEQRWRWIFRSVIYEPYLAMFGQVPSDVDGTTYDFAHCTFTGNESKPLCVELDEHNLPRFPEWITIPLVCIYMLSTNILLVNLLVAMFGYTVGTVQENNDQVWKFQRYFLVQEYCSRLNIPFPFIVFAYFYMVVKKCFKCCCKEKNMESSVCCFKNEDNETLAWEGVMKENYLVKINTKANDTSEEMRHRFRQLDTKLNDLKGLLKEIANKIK

With `N#Cc1ccc(S(=O)(=O)N2C[C@H](S(=O)(=O)c3ccc(Cl)cc3)[C@](O)(CO)C2)c(Cl)c1` as the molecule, how does the IC50 [1] read?
The IC50 was greater than 30 µM.

And the AUCt/dose [2]?
Its AUCt/dose is 0.5 kg·h/L.

What about the IC50 [3] of the same molecule?
Its IC50 is greater than 30 µM.

And the clearance [4]?
Its clearance is 49 mL/min/kg.

And the concentration at 1 h [5]?
Its concentration at 1 h is 152 nM.

What about the fIC50 (Rattus norvegicus) of the same molecule?
The fIC50 was 0.3 nM.

And the IC50 (Rattus norvegicus; Rattus norvegicus, Sprague-Dawley)?
Its IC50 is 0.033 µM.

What about the AUCt/dose [6] of the same molecule?
The AUCt/dose was 3 kg·h/L.

What about the AUC(0-t) [7] of the same molecule?
Its AUC(0-t) is 40000 ng·h/mL.

What about the Vd [8] of the same molecule?
The Vd was 4.5 L/kg.

And the AUCt/dose [9]?
The AUCt/dose was 2.9 kg·h/L.

And the Papp [10]?
Its Papp is 35 ×10⁻⁶ cm/s.

What about the AUCt/dose [11] of the same molecule?
Its AUCt/dose is 0.4 kg·h/L.

What about the AUC(0-t) [12] of the same molecule?
The AUC(0-t) was 2500 ng·h/mL.

What about the bioavailability [13] of the same molecule?
Its bioavailability is 100%.
